Here are results for seven compounds from ChEMBL document CHEMBL1123149, “Synthesis and antineoplastic evaluations of 5,8-bis[(aminoalkyl)amino]-1-azaanthracene-9,10-diones” (1985).

A word on the T/C: it is the ratio of treated to control.

Each structure is given as a SMILES string. In brackets after ≈: the same amount, converted by molar mass. Activity calls are given as the source filed them. The rule behind the calls is not given here.

In one assay the test system is L1210. Nature of the assay: In vitro growth inhibitory effect against L1210 murine leukemia cells was determined. The class given is functional. To be noted: Mus musculus, read-out: ID50 (the source's name). The gist of the method: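 L1210 cells, 10^5 cells/tube in 4 mL, exposed continuously 96 h to drug added in Me2SO (≤40 μL per culture) at final 0.01, 0.1 and 10 μg/mL, triplicate.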

Assay [1] relates to Mus musculus. Put plainly: Activity against L1210 leukemia cells was studied in mice at 30 mg/kg and determined as MST(treated)/MST(control) x100. The class given is functional.
For assay [2], the system named is Mus musculus. Nature of the assay: Activity against L1210 leukemia cells was studied in mice at 15 mg/kg and determined as MST(treated)/MST(control) x100. Type of assay: functional.
The test system of assay [3] is Mus musculus. Put plainly: Activity against L1210 leukemia cells was studied in mice at 100 mg/kg and determined as MST(treated)/MST(control) x100; Inactive. The class given is functional, organism-based. The arrangement: dose 100 mg/kg.
For assay [4], the system named is Mus musculus. Nature of the assay: Activity against L1210 leukemia cells was studied in mice at 50 mg/kg and determined as MST(treated)/MST(control) x100. The class given is functional.
In assay [5] the test system is Mus musculus. Put plainly: Activity against L1210 leukemia cells was studied in mice at 25 mg/kg and determined as MST(treated)/MST(control) x100. Type of assay: functional.
In assay [6] the test system is Mus musculus. Nature of the assay: Activity against L1210 leukemia cells was studied in mice at 100 mg/kg and determined as MST(treated)/MST(control) x100; Toxic. The class given is functional, organism-based. Set-up: dose 100 mg/kg.

Turning to `CN(C)CCNc1ccc(NCCN(C)C)c2c1C(=O)c1ccccc1C2=O`, the IC50 in the assay on L1210 was 0.08 µg/mL (≈ 0.21 µM). Moreover, the T/C in the assay with Mus musculus [1] is 150%; in the assay on Mus musculus [2], 117%. Take `O=C1c2cccnc2C(=O)c2c(O)ccc(O)c21`: in the assay with L1210, the IC50 was found to be 0.18 µg/mL (≈ 0.746 µM). The T/C entry in the assay with Mus musculus [3] is “inactive”. On to `CN(C)CCCNc1ccc(NCCCN(C)C)c2c1C(=O)c1cccnc1C2=O`, for which the IC50 in the assay with L1210 is 1.7 µg/mL (≈ 4.15 µM). The same measure, in the same setting: under `CCN(CC)CCNc1ccc(NCCN(CC)CC)c2c1C(=O)c1ccccc1C2=O` stands 0.3 µg/mL (≈ 0.687 µM). In the case of `CN(C)CCNc1ccc(NCCN(C)C)c2c1C(=O)c1cccnc1C2=O`, the IC50 in the assay on L1210 is 0.16 µg/mL (≈ 0.419 µM). Also, the T/C in the assay on Mus musculus [4] came out at 130%; in the assay with Mus musculus [5], 120%. For `CC(=O)NCCNc1ccc(NCCNC(C)=O)c2c1C(=O)c1cccnc1C2=O`, the IC50 in the assay on L1210 was above 10 µg/mL.

`CCN(CC)CCNc1ccc(NCCN(CC)CC)c2c1C(=O)c1cccnc1C2=O`: the IC50 in the assay on L1210 came out at 2.4 µg/mL (≈ 5.48 µM). Besides, the T/C result with Mus musculus [6] is “Toxic”.
